# Assay outcomes (PubChem BioAssay)
# Sampled rows, rich in hits. Any-hit rate of the full collection: about 4.9%.
# STAT3 inh: IL-6 driven STAT3 reporter inhibitors, primary screen, U3A cells, luciferase, luminescence, MLSCN library; IL-6 STAT3-luciferase reporter; host cell line lacks STAT1; inhibition, % at 5.5 µM; 0.89% of 190,000 active; AID 862, 2007;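 active = inhibition above the mean inhibition across all screened compounds plus 3 SD, cut at about 44% in these data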;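 also: 0% = DMSO only wells and 100% = 100 µM nifuroxazide control wells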
# STAT1 activator: STAT1 signaling activators, primary screen, cell-based, HTS, luciferase reporter; NIH 3T3 STAT1-luciferase reporter, IFN-gamma, luminescence; 100% = IFN-gamma alone, no compound; activation (% of control), % at 5.5 µM; 2.6% of 200,000 active;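 active = activation above the screen-wide mean activation plus 3 SD, cut at about 130% in these data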;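 also: raw ratio to IFN-gamma control signal so 100% means no change and 0% no light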
# STAT3 act: IL-6 driven STAT3 reporter potentiators, primary screen, U3A cells, luciferase, luminescence, MLSCN library; IL-6 STAT3-luciferase reporter; 100% = signal with IL-6 EC80 alone; activation (% of control), % at 5.6 µM; 0.91% of 190,000 active;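 active = activation above the screen-wide mean of compound activation plus 3 SD, cut at about 130% in these data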;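 also: 0% = background luminescence of wells with medium and substrate only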
#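 System – human U3A cells carrying STAT3-luciferase construct · Probe or stimulus – Interleukin-6, 33 ng/mL · Schedule – compound 1 h, then IL-6 6 h at 37 °C · Signal – luminescence from STAT3-driven luciferase reporter · Evaluation – percent of IL-6-only median luminescence · Benchmarks – IL-6-only high control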
# NF-kB neuron act: activators of NF-kB expression in neurons, primary screen, cell-based, HTS | human neuronal cells, NF-kB reporter expression; hits give high values | fold change at 12.5 µM | 1.6% of 190,000 active; in the data active = fold change above about 3.3
# APP 5'UTR act: activators of APP 5'UTR luciferase reporter, primary screen, SH-SY5Y cells; 1% of 190,000 active; SH-SY5Y APP 5'UTR luciferase reporter, luminescence; zero percent = DMSO vehicle wells; activation, % at 2 µM; AID 1276, 2008;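 active = activation above a set limit, based on mean plus 3 SD of controls, cut at about 140% in these data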
# STAT1 inh: STAT1 signaling inhibitors, primary screen, cell-based, HTS, luciferase reporter; NIH 3T3 STAT1-luciferase reporter, IFN-gamma, luminescence; inhibition, % at 5.5 µM; 0.35% of 200,000 active;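 active = inhibition above a set limit, the mean inhibition across all tested compounds plus 3 SD, cut at about 34% in these data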;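 also: 0% = IFN-gamma with DMSO and 100% = IFN-gamma with 300 µM nifuroxazide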
# Numbers without * were called inactive; x = no result shown.
SMILES,STAT3 inh,STAT1 activator,STAT3 act,NF-kB neuron act,APP 5'UTR act,STAT1 inh
CCOC(=O)c1c(C)oc2c1c(C(c1cccnc1)N1CCCCC1)c(O)c1ccccc12 (configuration not stated),-30,101,131,6.6*,79,-1
CCc1ccccc1NC(=S)N(CCCN(C)C)Cc1cc2cc3c(cc2[nH]c1=O)OCO3,0,100,102,1.3,-10,-1
COc1ccc(/C=N/NC(=O)CSc2nnc(CCCc3ccc(OC)c(C)c3)o2)cc1,-4,101,103,1.1,-7,-1
Cc1cc(/C=N/n2cnnc2)c(C)n1-c1ccc(OCc2ccccc2F)cc1,20,88,86,0.46,12,13
COc1ccc(-c2cc(C(=O)N3CCCCC3)no2)cc1OC,-10,132*,112,1.9,46,-35
CCc1cc(C(=O)NNC(=S)Nc2cccc(C)c2)cs1,6,114,97,2.8,162*,-12
Cc1nc2scc(-c3ccc(Cl)cc3)c2c(=O)o1,5,104,96,1.6,37,-9
Cc1cc(C(=O)COC(=O)c2ccc(O)cc2)c(C)n1-c1ccccc1F,13,126,90,1.3,185*,-30
COc1ccc([N+](=O)[O-])cc1NC(=O)c1ccc(Br)s1,-26,92,126,1.3,-11,6
Cc1cnc(C(=O)Nc2ccc3c(c2)CCC3)cn1,37,122,75,7.4*,163*,-24
Cc1ccc(-c2noc(CSc3nc(N)cc(N)n3)n2)cc1,3,128,100,3.4*,104,-31
COc1ccc(CC(=O)Nc2ccc(-c3noc(COc4ccccc4C)n3)cc2)cc1,15,95,91,1,-4,4
OC1(c2cccc(C(F)(F)F)c2)CCN(c2ccc(-c3ccccc3)nn2)CC1,-18,141*,118,1.6,-9,-45
Cc1ccc2cc(CCNC(=O)c3cccs3)c(=O)[nH]c2c1,0,139*,100,2.2,127,-43
O=c1c2nnn(Cc3ccccc3)c2ncn1-c1ccccc1,0,94,102,1.1,9,7
Cc1ccc2nc(SCC(=O)Nc3cc(C(F)(F)F)ccc3N3CCOCC3)[nH]c2c1,-1,109,107,3.6*,-94,-10
COCCn1c(-c2cccc([N+](=O)[O-])c2)nc2c1c(=O)[nH]c(=O)n2Cc1ccccc1,-8,104,109,0.39,25,-4
CC(=O)c1ccc(NC(=O)CN2C(=O)/C(=C/C=C/c3ccccc3)SC2=S)cc1,-4,110,103,0.98,16,-11
O=C(Nc1ccc(N2CCN(C(=O)c3ccc(Cl)cc3)CC2)cc1)c1ccc([N+](=O)[O-])o1,-2,139*,106,0.15,-96,-46
O=C(NNc1ccc(Cl)nn1)c1ccc(Cl)cc1,2,101,99,1.2,28,-1
Cc1[nH]c2ccccc2c1/C=N/NC(=O)Nc1ccccc1,-49,131*,148*,1.1,49,-31
COc1ccc(/C=C/C(=O)Nc2ccccc2C(=O)O)cc1,51*,63,58,3,152*,39*
Cn1cccc1C(=O)C(=O)Nc1ccccc1C(F)(F)F,13,139*,91,1.8,57,-43
COc1c(Cl)cc(Cl)cc1C(=O)Nc1ccc(C(=O)O)cc1,0,104,101,1.1,-18,-4
S=c1[nH]c(-c2ccccc2)cn1/N=C/c1ccccc1Br,9,120,99,0.92,20,-23
c1ccc(C[n+]2cccc3c4ccccc4ccc32)cc1,60*,81,57,1.1,-2,21
CC(=O)Nc1ccc(C(=O)NCCc2ccccc2)cc1,-12,111,108,1,28,-9
